Source: PubChem
FGF22 binding = binders of recombinant human FGF22 by thermal shift. Q9HCT0. SYPRO orange fluorescence; percent of sucrose octasulfate shift, DMSO zero. activity (Tm shift, normalised), % at 9.99 µM. 1.5% of 340,000 active. AID 651658;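 active = mean Tm shift, scaled 0 neutral to 100 positive control, at about 1.3% or above, every replicate too, limit read from the data; inconclusive = no clear call, values can overlap the other calls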
Target sequence (Q9HCT0 whole entry, looked up): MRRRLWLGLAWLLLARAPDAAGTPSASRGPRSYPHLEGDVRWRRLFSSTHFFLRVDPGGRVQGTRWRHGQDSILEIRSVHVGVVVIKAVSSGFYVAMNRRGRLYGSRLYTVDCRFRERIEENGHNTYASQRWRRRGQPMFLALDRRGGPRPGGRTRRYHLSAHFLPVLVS
miR-122 sensor = inhibitors of miR-122 in Huh7 cells; Huh7 miR-122 Renilla luciferase sensor, 48 h; neutral wells = 0, positive control = 100; activation (reporter increase), % at 12.5 µM; 0.3% of 340,000 active; AID 602342;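 active = mean replicate activation score at least 90 and every replicate individually at or above 90; inconclusive = only one of the two criteria met; inactive = neither criterion met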;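 also: higher luciferase means less miR-122 activity so hits act as miR-122 inhibitors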
SIRT5 block = blocks human SIRT5 desuccinylation of peptide; Q9NXA8; Purified SirT5, succinyl-peptide AMC, trypsin-coupled fluorescence; inhibition, % at 15 µM; 1.1% of 330,000 active; AID 652115; in the data active = inhibition above about 15%; inconclusive = no clear call, values can overlap the other calls
Target sequence (Q9NXA8 whole entry, looked up): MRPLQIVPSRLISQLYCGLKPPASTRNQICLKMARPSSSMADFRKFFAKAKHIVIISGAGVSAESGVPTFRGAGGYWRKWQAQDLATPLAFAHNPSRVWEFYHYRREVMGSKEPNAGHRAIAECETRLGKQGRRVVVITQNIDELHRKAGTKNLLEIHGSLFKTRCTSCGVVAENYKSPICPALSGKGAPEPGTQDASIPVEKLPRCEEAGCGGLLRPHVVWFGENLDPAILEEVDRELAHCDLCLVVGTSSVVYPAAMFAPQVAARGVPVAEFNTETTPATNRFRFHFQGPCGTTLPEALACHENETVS
S100A4 MyoIIA = blocks human S100A4 binding to myosin IIA peptide. P26447. AID 652163. 0.14% of 360,000 active. S100A4/TAMRA-MyoIIA peptide fluorescence polarization. inhibition, % at 10.7 µM;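 active = mean inhibition of at least 70% across replicates, with every replicate also reaching that level; inconclusive = mean inhibition reaches 70% but some replicates fall short; inactive = mean inhibition below 70%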
Target sequence (P26447 whole entry, looked up): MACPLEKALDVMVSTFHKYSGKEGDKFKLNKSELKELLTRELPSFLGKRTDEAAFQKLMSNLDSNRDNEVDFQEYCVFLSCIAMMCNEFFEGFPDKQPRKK
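Compound dosing: one dose per compound; test system: human S100A4 monomer with TAMRA-labelled myosin IIA peptide; probe or stimulus: TAMRA-labelled myosin IIA heavy-chain peptide probe, 5 nM; medium: HEPES buffer with Ca2+, pH 7.2; schedule: 5 min incubation before reading; benchmarks: neutral control DMSO, positive control TFP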
E-sel inducer = induces E-selectin expression in human endothelial cells; P16581; HUVEC E-selectin immunofluorescence imaging; normalized: neutral wells 0, TNF-alpha wells 100; activation, % at 7.58 µM; 0.37% of 260,000 active;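 active = mean E-selectin-positive cell signal at least 10% of the positive control, reached in at least 60% of replicates, without over 20% cell loss; inconclusive = no rule given, readout overlaps actives, possibly toxicity-flagged; inactive = the rest, including those meeting only one limit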
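material = human umbilical vein endothelial cells (HUVEC), E-selectin induction | quantity = 3,000 cells/well | medium = EGM-2 growth medium on 0.1% gelatin-coated wells | technique = immunofluorescence imaging | read-out basis = % PE-positive cells | control set = TNF-alpha positive control, DMSO neutral control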
Large screens that a line does not name were inactive; ! = a repeat was not active; [ ] = dose if it differs, or a comment. Hits are enriched below; roughly 2.5% of the tested compounds scored in any of these assays.

Cc1nnsc1Sc1ccccc1	FGF22 binding 43.2
Cc1cc(C)c(NC(=O)CNC(=O)COC(=O)/C=C/c2cccs2)c(C)c1	S100A4 MyoIIA 84
C[C@H]1CN([C@@H](C)CO)C(=O)c2cccc(NC(=O)c3nc4ccccc4s3)c2O[C@@H]1CN(C)Cc1ccccc1	none
CN(C)S(=O)(=O)c1ccc(N=Cc2c(C(F)(F)F)[nH][nH]c2=O)cc1	FGF22 binding 44 (no result: E-sel inducer)
COc1cccc(NC(=O)C2C3C=CC4(O3)C2C(=O)N(CCCN2CCC(C)CC2)C4C(=O)NC2CCCCC2)c1 (stereo not given)	none
O=C(Cn1nnc(-c2cccs2)n1)NCc1cccs1	FGF22 binding 43.2 (no result: miR-122 sensor)
CCc1c(C)nc2ccc(Br)cc2c1SCCC#N	SIRT5 block 112.4 (no result: miR-122 sensor)
CCO[C@@H]1OC(C(=O)O)=C[C@H](C2CCCCC2)[C@H]1CCCO	none (no result: SIRT5 block)
C[C@H]1CN([C@@H](C)CO)C(=O)c2cc(NC(=O)CCCN(C)C)ccc2O[C@H]1CN(C)Cc1ccc(C(F)(F)F)cc1	E-sel inducer 42
O=C(c1cc(S(=O)(=O)N2CCOCC2)c(Cl)cc1Cl)N1CCN(S(=O)(=O)c2cccc(F)c2)CC1	FGF22 binding 42.9 (no result: SIRT5 block)
COCC#Cc1cnc2c(c1)C(=O)N([C@@H](C)CO)C[C@H](C)[C@H](CN(C)Cc1ccc(-c3ccccc3)cc1)O2	none (no result: FGF22 binding, SIRT5 block, S100A4 MyoIIA)
O=C1CN(Cc2ccccc2)C[C@@H]2[C@H](c3ccc(-c4ccccc4)cc3)[C@H](CO)N12	SIRT5 block 22 (no result: FGF22 binding, miR-122 sensor)
C=CC[C@]1(C(=O)OC)N=C(c2ccc(OCCCO)cc2)O[C@H]1c1ccccc1	none (no result: miR-122 sensor, E-sel inducer)
CN1C(=O)c2cc(NC(=O)Cc3ccccc3)ccc2OC[C@@H]2O[C@@H](CC(=O)NCc3ccc(Cl)cc3)CC[C@H]21	none (no result: SIRT5 block, S100A4 MyoIIA)
CCNS(=O)(=O)c1c(C)cc(C)c(N(C)S(=O)(=O)c2ccccc2)c1C	FGF22 binding 43.0 (no result: miR-122 sensor, E-sel inducer)
Cc1cc(C(=O)N/N=C/c2ccc[nH]2)n[nH]1	FGF22 binding 43.3 (no result: miR-122 sensor)
CC(C)CC#Cc1ccc([C@@H]2[C@H]3CN(C(=O)Cc4cccnc4)CC(=O)N3[C@H]2CO)cc1	none (no result: miR-122 sensor)
CCCNC(=O)Nc1ccc2c(c1)OC[C@H](C)N(C(=O)C1CC1)C[C@H](C)[C@H](OC)CN(C)C2=O	none (no result: miR-122 sensor)
Cc1ccc(NC(=O)CSc2nnc(C3CC3)n2CC2CCCO2)c(C)c1 (stereo not given)	none (no result: E-sel inducer)
Oc1ccc(-c2nccc(-c3ccc(Cl)cc3)n2)cc1	none (no result: miR-122 sensor, E-sel inducer)
CCNc1nc(C#N)nc2c1ncn2-c1cc(F)cc(F)c1	SIRT5 block 25
C[C@@H]1CN([C@@H](C)CO)C(=O)c2cc(-c3ccncc3)cnc2O[C@@H]1CN(C)C(=O)C1CC1	none (no result: FGF22 binding, SIRT5 block, S100A4 MyoIIA)
CCN1CC(=O)N2[C@@H](CO)[C@H](c3ccc(-c4ccccc4F)cc3)[C@@H]2C1	none (no result: FGF22 binding, miR-122 sensor)
CCCC(=O)N1CCC2(CC1)CN(C(=O)c1ccc(F)cc1)[C@@H](CO)c1[nH]c3cc(OC)ccc3c12	none (no result: miR-122 sensor)
CCOC(=O)c1c2ccc(OCC(=O)NN)cc2n2ccccc12	FGF22 binding 43 (no result: miR-122 sensor)
CC(=O)O/N=C/c1c(Cl)n(C)c2ccccc12	FGF22 binding 43.6 (no result: miR-122 sensor, E-sel inducer)
Cc1cc(NC(=O)c2ccc(F)cc2F)n(-c2nc3ccccc3[nH]2)n1	none (no result: E-sel inducer)
C[C@@H]1CN([C@H](C)CO)S(=O)(=O)c2ccc(C3=CCCCC3)cc2O[C@@H]1CN(C)C(=O)Cc1ccccc1	none
COc1ccc(NC(=O)Nc2ccc3c(c2)C(=O)N([C@H](C)CO)C[C@@H](C)[C@@H](CN(C)C(=O)C2CCCCC2)OCCCC[C@H](C)O3)cc1	SIRT5 block 16.8!
CCC(C(=O)OCC(=O)Nc1c(C)n(C)n(-c2ccccc2)c1=O)c1ccccc1 (stereo not given)	none (no result: FGF22 binding, SIRT5 block, S100A4 MyoIIA, E-sel inducer)
CCc1c(C(=O)Nc2cc(C)cc(C)c2)[nH]c(C)c1C(C)=O	miR-122 sensor 120.9 (no result: FGF22 binding, SIRT5 block, S100A4 MyoIIA, E-sel inducer)
C[C@H]1CCCCO[C@H](CN(C)C(=O)C2CCCCC2)[C@@H](C)CN([C@@H](C)CO)C(=O)c2cc(NC(=O)NC3CCCCC3)ccc2O1	SIRT5 block 15.7!
Clc1ccc(-c2cnn3c(-c4ccncc4)ccnc23)cc1	FGF22 binding 44 (no result: miR-122 sensor, E-sel inducer)
C[C@@H]1CCCCO[C@H](CN(C)C(=O)Nc2ccc3c(c2)OCO3)[C@@H](C)CN([C@@H](C)CO)C(=O)c2cc(NC(=O)CCCN(C)C)ccc2O1	none
Cc1ccc(C(NC(=O)N2CCN(C)CC2)C(Cl)Cl)cc1F (stereo not given)	FGF22 binding 44 (no result: E-sel inducer)
Cc1noc(C)c1NC(=O)N(C)C[C@@H]1OCCCC[C@H](C)Oc2ccc(NC(=O)Nc3ccccc3)cc2C(=O)N([C@@H](C)CO)C[C@H]1C	none (no result: FGF22 binding, miR-122 sensor, SIRT5 block, S100A4 MyoIIA)
COC(=O)Cc1cc(=O)[nH]c(/N=C(\N)Nc2cccc(C)c2)n1	FGF22 binding 43.1 (no result: E-sel inducer)
O=C(c1ccc(F)cc1)N1CC(=O)N2[C@H](C1)[C@@H](c1ccc(C#CC3CCCC3)cc1)[C@@H]2CO	none (no result: FGF22 binding, miR-122 sensor, E-sel inducer)
CC(C)n1cc(NC(=O)c2cc(-c3ccccc3)on2)cn1	miR-122 sensor 113.9 (no result: FGF22 binding, SIRT5 block, S100A4 MyoIIA, E-sel inducer)
CCCCCCC(=O)Nc1nc(C)c(-c2csc(Nc3cc(OC)ccc3OC)n2)s1	none (no result: SIRT5 block, E-sel inducer)
CC(C)NC(=O)Nc1ccc2c(c1)C(=O)N([C@H](C)CO)C[C@@H](C)[C@H](CN(C)Cc1ccc(C(F)(F)F)cc1)O2	SIRT5 block 15
O=C(NC1CCCCC1)[C@H]1[C@H](CO)[C@H]2Cn3c(cccc3=O)[C@@H]1N2CC1CCCCC1	none (no result: FGF22 binding, miR-122 sensor)
COc1ccc(CNC(=O)CSc2nc(C)cs2)cc1	FGF22 binding 43.3 (no result: miR-122 sensor, E-sel inducer)
Cc1ccc(/C=C2/SC(=O)N(CC(=O)N3CCOCC3)C2=O)s1	S100A4 MyoIIA 106
CCCCc1ccc(NC(=S)N2CCN(c3ccccn3)CC2)cc1	none (no result: E-sel inducer)
O=C(NC(=S)NCc1ccc(Cl)cc1Cl)c1ccco1	FGF22 binding 43.3 (no result: miR-122 sensor, SIRT5 block)
CSc1ccccc1C(=O)N1CCN(c2cccc(Cl)c2)CC1	FGF22 binding 43.4 (no result: miR-122 sensor, E-sel inducer)
C[C@@H]1CCCCO[C@@H](CN(C)C(=O)Nc2ccccc2)[C@H](C)CN([C@H](C)CO)C(=O)c2cc(NS(=O)(=O)c3ccc(Cl)cc3)ccc2O1	FGF22 binding 3.6 (no result: E-sel inducer)
COc1cccc(S(=O)(=O)Nc2ccc3c(c2)C(=O)N(C)[C@@H]2CC[C@@H](CC(=O)O)O[C@@H]2CO3)c1	none (no result: SIRT5 block, S100A4 MyoIIA)
Fc1ccc(-c2nc3ccc(Cl)cn3c2Cc2ccsc2)cc1	SIRT5 block 28
C[C@@H]1CN([C@H](C)CO)C(=O)c2cc(NS(=O)(=O)c3ccccc3)ccc2O[C@H]1CN(C)C(=O)NC1CCCCC1	E-sel inducer 40.1
CN(c1ccc(O)cc1)c1nc(O)c(C2=c3ccccc3=NC2=O)s1	SIRT5 block 20 (no result: miR-122 sensor)
